Data from EPA's CvTdb concentration-time database.
“And” between values parts separate entries of the source, which are not always exact repeats. Equal entries are not always repeated.

What was measured:
[1] = tested on: mouse; assay: concentration in blood after dosing; negative times count back from the end of exposure; settings: dosed: tert-amyl methyl ether, inhalation, duration: 6 hr, CD-1 (Charles River)
Method in brief: (§1)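 Data points giving concentration or amount against time came from published in vivo toxicokinetic studies and from two structured collections. PubMed searching, classifier screening and manual review located the studies. Most points were digitised from plot screenshots using WebPlotDigitizer, the rest were copied from tables, and all keep their reported units.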

[2] = tested on: human; assay: amount in urine after dosing (umol)
Method in brief: as §1

CCC(C)(C)OC [tertiary amyl methyl ether]
[1]
Settings | concentration in blood [ng/mL]
0.102 h, 100 ppm, male | 239
0.1024 h, 100 ppm, male | 295
0.1031 h, 100 ppm, male | 389
0.1368 h, 500 ppm, male | 3510
0.1371 h, 500 ppm, male | 4130
0.1374 h, 500 ppm, male | 4840
0.1381 h, 500 ppm, male | 6060
0.1502 h, 100 ppm, male | 655
0.1928 h, 2500 ppm, male | 29900
0.1936 h, 2500 ppm, male | 24400
0.3202 h, 500 ppm, male | 2390
0.3841 h, 2500 ppm, male | 24800
0.385 h, 2500 ppm, male | 19700
0.3858 h, 2500 ppm, male | 14700
0.4399 h, 100 ppm, male | 209
0.444 h, 2500 ppm, female | 22700
0.4444 h, 2500 ppm, female | 20100
0.4448 h, 2500 ppm, female | 17200
0.4618 h, 100 ppm, male | 127
0.4629 h, 100 ppm, male | 273
0.8712 h, 500 ppm, male | 37.4
0.8718 h, 500 ppm, male | 1260
0.9575 h, 2500 ppm, male | 15100
0.9591 h, 2500 ppm, male | 4950
0.9832 h, 2500 ppm, female | 10000
1.014 h, 2500 ppm, female | 15500
1.656 h, 100 ppm, male | 2.6
2.039 h, 2500 ppm, male | 5350
2.04 h, 2500 ppm, male | 286
9.736 h, 500 ppm, male | 67.1
9.816 h, 100 ppm, male | 1.38
9.95 h, 2500 ppm, male | 153
17.75 h, 100 ppm, male | 3.94
17.86 h, 2500 ppm, male | 441
57.5 min, 2500 ppm, male | 10000
224 s, 2500 ppm, female | 37500
226 s, 2500 ppm, female | 34900
229 s, 2500 ppm, female | 29400

[1], during exposure
Settings | concentration in blood
-171 s, 100 ppm, male | 1330 ng/mL
-165 s, 100 ppm, male | 1570 ng/mL
-160 s, 100 ppm, male | 1750 ng/mL
-6 h, 100 ppm, male | 1190 ng/mL
-6 h, 2500 ppm, male | 19400 ng/mL
-5.956 h, 100 ppm, male | 1080 ng/mL
-5.842 h, 100 ppm, male | 1220 ng/mL
-5.755 h, 100 ppm, male | 806 ng/mL
-5.69 h, 500 ppm, male | 7230 ng/mL
-5.688 h, 500 ppm, male | 9580 ng/mL
-5.663 h, 100 ppm, male | 1040 ng/mL
-5.662 h, 100 ppm, male | 1100 ng/mL
-5.642 h, 100 ppm, male | 814 ng/mL
-5.627 h, 2500 ppm, female | 37500 ng/mL
-5.168 h, 500 ppm, male | 7230 ng/mL
-5.167 h, 500 ppm, male | 8960 ng/mL
-5.138 h, 500 ppm, male | 5900 ng/mL
-5.124 h, 100 ppm, male | 780 ng/mL
-5.123 h, 100 ppm, male | 866 ng/mL
-5.122 h, 100 ppm, male | 1090 ng/mL
-5.094 h, 2500 ppm, female | 64100 ng/mL
-5.092 h, 2500 ppm, female | 54400 ng/mL
-5.089 h, 2500 ppm, female | 32500 ng/mL
-5.084 h, 2500 ppm, male | 49400 ng/mL
-5.083 h, 2500 ppm, male | 44300 ng/mL
-5.081 h, 2500 ppm, male | 34600 ng/mL
-5.077 h, 2500 ppm, male | 9690 ng/mL
-5.053 h, 2500 ppm, male | 59500 ng/mL
-4.247 h, 500 ppm, male | 9570 ng/mL
-4.246 h, 500 ppm, male | 11400 ng/mL
-4.245 h, 500 ppm, male | 12000 ng/mL
-4.086 h, 100 ppm, male | 926 ng/mL
-4.061 h, 100 ppm, male | 1220 ng/mL
-4.06 h, 100 ppm, male | 1360 ng/mL
-4.007 h, 2500 ppm, male | 71700 ng/mL
-4.005 h, 2500 ppm, male | 61100 ng/mL
-3.988 h, 2500 ppm, female | 67100 ng/mL
-3.987 h, 2500 ppm, female | 61600 ng/mL
-3.974 h, 2500 ppm, male | 66600 ng/mL
-3.972 h, 2500 ppm, male | 49300 ng/mL
-2.21 h, 500 ppm, male | 33800 ng/mL
-2.166 h, 2500 ppm, male | 78800 ng/mL
-2.165 h, 2500 ppm, male | 72500 ng/mL
-2.164 h, 2500 ppm, male | 66200 ng/mL
-2.159 h, 2500 ppm, female | 96100 ng/mL
-2.144 h, 100 ppm, male | 1310 ng/mL and 1340 ng/mL
-2.142 h, 100 ppm, male | 1570 ng/mL
-2.129 h, 500 ppm, male | 11900 ng/mL
-2.128 h, 500 ppm, male | 13700 ng/mL
-2.127 h, 500 ppm, male | 15500 ng/mL
-2.125 h, 2500 ppm, female | 81400 ng/mL
-2.122 h, 100 ppm, male | 1220 ng/mL
-0.1963 h, 500 ppm, male | 12000 ng/mL
-0.1937 h, 500 ppm, male | 17200 ng/mL
-0.1933 h, 500 ppm, male | 17800 ng/mL
-0.1652 h, 2500 ppm, male | 83400 ng/mL
-0.1636 h, 2500 ppm, male | 73700 ng/mL
-0.1617 h, 2500 ppm, male | 61500 ng/mL
-0.1057 h, 2500 ppm, female | 101000 ng/mL
-0.1034 h, 2500 ppm, female | 86400 ng/mL
-0.1026 h, 2500 ppm, female | 81300 ng/mL

CC(C)(O)C(=O)O [2-hydroxyisobutyrate]
[2], dosed: methyl tert-butyl ether, oral
Settings | amount in urine
0 h, 5 mg | 0.0411
6.05 h, 15 mg | 3.18
6.268 h, 5 mg | 1.19
12.12 h, 5 mg | 2.99
12.19 h, 15 mg | 8.45
18.04 h, 15 mg | 10.7
18.39 h, 5 mg | 3.79
24.12 h, 15 mg | 9.14
24.44 h, 5 mg | 3.07
29.96 h, 15 mg | 11.8
30.29 h, 5 mg | 3.64
36.26 h, 15 mg | 9.95
36.46 h, 5 mg | 2.37
42.05 h, 15 mg | 4.96
42.31 h, 5 mg | 1.27
48.24 h, 15 mg | 2.63
48.47 h, 5 mg | 0.849
54.1 h, 15 mg | 3.08
54.53 h, 5 mg | 0.89
59.87 h, 15 mg | 1.63
60.27 h, 5 mg | 0.438
66.05 h, 15 mg | 0.953
66.44 h, 5 mg | 0.123
71.92 h, 15 mg | 0.593
72.6 h, 5 mg | 0.0411
77.99 h, 15 mg | 0.596
83.85 h, 15 mg | 0.357
90.03 h, 15 mg | 0.279
95.89 h, 15 mg | 0.322

[2], inhalation, duration: 4 hr
Settings | amount in urine
0 h, dosed: methyl tert-butyl ether, 4.5 ppm | 10.8
0.116 h, dosed: methyl tert-butyl ether, 38.7 ppm | 17.8
0.1579 h, dosed: ethyl tert-butyl ether, 40.6 ppm | 13.3
0.2123 h, dosed: ethyl tert-butyl ether, 4.5 ppm | 11.1
6 h, dosed: ethyl tert-butyl ether, 40.6 ppm | 41
6.115 h, dosed: ethyl tert-butyl ether, 4.5 ppm | 19.1
6.219 h, dosed: methyl tert-butyl ether, 38.7 ppm | 71.9
6.261 h, dosed: methyl tert-butyl ether, 4.5 ppm | 20.2
12 h, dosed: ethyl tert-butyl ether, 40.6 ppm | 65.3
12 h, dosed: methyl tert-butyl ether, 4.5 ppm | 26.8
12.13 h, dosed: methyl tert-butyl ether, 38.7 ppm | 147
12.31 h, dosed: ethyl tert-butyl ether, 4.5 ppm | 23.3
18 h, dosed: ethyl tert-butyl ether, 40.6 ppm | 61.2
18.26 h, dosed: methyl tert-butyl ether, 4.5 ppm | 21.8
18.32 h, dosed: ethyl tert-butyl ether, 4.5 ppm | 21.5
18.4 h, dosed: methyl tert-butyl ether, 38.7 ppm | 149
24 h, dosed: ethyl tert-butyl ether, 40.6 ppm | 50.2
24 h, dosed: methyl tert-butyl ether, 4.5 ppm | 24.3
24.14 h, dosed: methyl tert-butyl ether, 38.7 ppm | 134
24.23 h, dosed: ethyl tert-butyl ether, 4.5 ppm | 20.8
30 h, dosed: ethyl tert-butyl ether, 40.6 ppm | 70.5
30.26 h, dosed: methyl tert-butyl ether, 4.5 ppm | 27.8
30.41 h, dosed: ethyl tert-butyl ether, 4.5 ppm | 22.2
30.42 h, dosed: methyl tert-butyl ether, 38.7 ppm | 132
36.1 h, dosed: methyl tert-butyl ether, 4.5 ppm | 18.2
36.14 h, dosed: methyl tert-butyl ether, 38.7 ppm | 85.6
36.21 h, dosed: ethyl tert-butyl ether, 40.6 ppm | 51
36.28 h, dosed: ethyl tert-butyl ether, 4.5 ppm | 14.6
42.16 h, dosed: ethyl tert-butyl ether, 40.6 ppm | 41.8
42.16 h, dosed: methyl tert-butyl ether, 4.5 ppm | 14.4
42.29 h, dosed: methyl tert-butyl ether, 38.7 ppm | 63
42.3 h, dosed: ethyl tert-butyl ether, 4.5 ppm | 13.6
48.13 h, dosed: methyl tert-butyl ether, 38.7 ppm | 41.8
48.16 h, dosed: ethyl tert-butyl ether, 40.6 ppm | 34.3
48.47 h, dosed: ethyl tert-butyl ether, 4.5 ppm | 14.4
54.21 h, dosed: ethyl tert-butyl ether, 40.6 ppm | 30.1
54.31 h, dosed: methyl tert-butyl ether, 38.7 ppm | 48.6
60.15 h, dosed: methyl tert-butyl ether, 38.7 ppm | 33.6
60.16 h, dosed: ethyl tert-butyl ether, 40.6 ppm | 37.6
66.16 h, dosed: ethyl tert-butyl ether, 40.6 ppm | 20.9
66.32 h, dosed: methyl tert-butyl ether, 38.7 ppm | 24
72.06 h, dosed: methyl tert-butyl ether, 38.7 ppm | 17.8
72.16 h, dosed: ethyl tert-butyl ether, 40.6 ppm | 17.5
